Columns and labels:
[1] = test system: brain and liver proteomes; assay: CC-ABPP of in vivo protein targets of alkyne analogues; settings: 10 mg/kg, i.p., 2 hr, FAAH(+/+) and (-/-) mice
Procedure, shortened: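 Alkyne-tagged test compound given i.p. at 10 mg/kg to FAAH(+/+) and FAAH(-/-) mice; vehicle-treated mice of both genotypes served as controls. After 2 hr, mice were sacrificed and brain and liver proteomes collected. Proteomes were conjugated to a rhodamine-azide tag under click-chemistry conditions and resolved by gel with in-gel fluorescence scanning. FAAH was assigned as the 60 kDa band missing in FAAH(-/-) mice.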

FAAH [2] = molecular target: T1, FAAH (Homo sapiens, UniProt O00519); assay: FAAH inhibition kinetics, enzyme-coupled assay with oleamide as substrate; format: biochemical
T1 sequence (O00519 1-579): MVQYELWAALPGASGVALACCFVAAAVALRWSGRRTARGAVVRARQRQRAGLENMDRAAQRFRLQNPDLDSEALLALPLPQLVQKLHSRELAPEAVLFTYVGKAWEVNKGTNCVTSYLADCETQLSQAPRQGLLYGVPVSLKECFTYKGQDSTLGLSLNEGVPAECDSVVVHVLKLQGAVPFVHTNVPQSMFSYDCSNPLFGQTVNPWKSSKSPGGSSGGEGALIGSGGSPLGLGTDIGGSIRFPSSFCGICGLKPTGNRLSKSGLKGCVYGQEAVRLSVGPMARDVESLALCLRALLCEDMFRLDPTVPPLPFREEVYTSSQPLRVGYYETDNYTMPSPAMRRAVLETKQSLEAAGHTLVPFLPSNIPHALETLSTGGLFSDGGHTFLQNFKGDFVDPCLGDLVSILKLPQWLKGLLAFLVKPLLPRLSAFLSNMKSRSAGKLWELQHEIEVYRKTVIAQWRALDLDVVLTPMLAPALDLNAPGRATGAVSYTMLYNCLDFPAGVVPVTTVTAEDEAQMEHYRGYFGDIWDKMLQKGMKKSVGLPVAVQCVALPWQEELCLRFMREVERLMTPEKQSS

FAAH [3] = molecular target: T1, FAAH; assay: Inhibitor potency; format: biochemical; settings: read-out: kinact/Ki hFAAH
Procedure, shortened: (§1)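 Purified recombinant FAAH (human, rat, or humanized rat h/rFAAH) in an enzyme-coupled assay with oleamide as substrate. FAAH hydrolysis releases ammonia, which is coupled to stoichiometric NAD+ formation, read continuously. NAD+ production is linear over 40 min without inhibitor. Test compound is added from a DMSO stock. kinact and Ki are derived from progress curves and saturation plots fitted to a covalent inactivation model.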

rFAAH = molecular target: T2, rFAAH (Rattus norvegicus, UniProt P97612); assay: Inhibitor potency; format: biochemical; settings: read-out: kinact/Ki rFAAH
T2 sequence (P97612 1-579): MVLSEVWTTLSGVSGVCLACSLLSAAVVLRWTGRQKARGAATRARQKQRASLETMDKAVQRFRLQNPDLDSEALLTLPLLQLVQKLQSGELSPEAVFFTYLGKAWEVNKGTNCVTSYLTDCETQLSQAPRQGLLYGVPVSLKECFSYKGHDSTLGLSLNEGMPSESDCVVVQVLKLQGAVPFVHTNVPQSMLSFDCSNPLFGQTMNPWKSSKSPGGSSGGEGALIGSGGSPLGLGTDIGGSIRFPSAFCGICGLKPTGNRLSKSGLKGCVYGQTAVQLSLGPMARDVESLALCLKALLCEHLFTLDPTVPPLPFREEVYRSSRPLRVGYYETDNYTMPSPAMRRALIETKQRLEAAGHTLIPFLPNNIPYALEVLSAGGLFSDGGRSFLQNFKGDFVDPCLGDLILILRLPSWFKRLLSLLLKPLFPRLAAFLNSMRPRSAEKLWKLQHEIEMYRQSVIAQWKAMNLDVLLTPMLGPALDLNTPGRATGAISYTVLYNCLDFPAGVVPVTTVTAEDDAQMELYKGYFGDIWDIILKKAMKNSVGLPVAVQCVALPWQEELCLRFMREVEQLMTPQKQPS
Procedure, shortened: as §1

[4] = molecular target: T3, h/rFAAH ('humanized' rat-FAAH) (Rattus norvegicus, UniProt P97612, A377T/F194Y/I491V/L192F/S435N/V495M); assay: Inhibitor potency; format: biochemical; settings: read-out: kinact/Ki h/rFAAH
T3 sequence (P97612 30-579 L192F/F194Y/A377T/S435N/I491V/V495M limits assumed): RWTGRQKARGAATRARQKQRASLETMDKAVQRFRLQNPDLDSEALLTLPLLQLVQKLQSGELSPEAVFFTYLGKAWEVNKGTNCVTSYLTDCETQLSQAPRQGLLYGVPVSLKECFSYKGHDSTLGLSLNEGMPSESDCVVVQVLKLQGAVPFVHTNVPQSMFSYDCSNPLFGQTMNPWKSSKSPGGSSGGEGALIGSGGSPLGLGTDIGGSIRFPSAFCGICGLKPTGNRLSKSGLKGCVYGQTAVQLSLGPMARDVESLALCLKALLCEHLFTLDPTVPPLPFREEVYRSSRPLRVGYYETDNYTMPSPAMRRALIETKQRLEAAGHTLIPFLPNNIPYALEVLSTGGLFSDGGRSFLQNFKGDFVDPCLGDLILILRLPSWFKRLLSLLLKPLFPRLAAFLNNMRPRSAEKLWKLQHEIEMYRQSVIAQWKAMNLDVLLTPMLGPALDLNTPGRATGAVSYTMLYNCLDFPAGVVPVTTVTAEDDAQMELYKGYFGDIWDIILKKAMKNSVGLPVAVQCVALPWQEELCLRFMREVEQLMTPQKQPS
Procedure, shortened: as §1

human FAAH-2 = molecular target: T4, human FAAH-2 (Homo sapiens, UniProt Q6GMR7); assay: Inhibition of FAAH-2; format: biochemical
T4 sequence (Q6GMR7 1-532): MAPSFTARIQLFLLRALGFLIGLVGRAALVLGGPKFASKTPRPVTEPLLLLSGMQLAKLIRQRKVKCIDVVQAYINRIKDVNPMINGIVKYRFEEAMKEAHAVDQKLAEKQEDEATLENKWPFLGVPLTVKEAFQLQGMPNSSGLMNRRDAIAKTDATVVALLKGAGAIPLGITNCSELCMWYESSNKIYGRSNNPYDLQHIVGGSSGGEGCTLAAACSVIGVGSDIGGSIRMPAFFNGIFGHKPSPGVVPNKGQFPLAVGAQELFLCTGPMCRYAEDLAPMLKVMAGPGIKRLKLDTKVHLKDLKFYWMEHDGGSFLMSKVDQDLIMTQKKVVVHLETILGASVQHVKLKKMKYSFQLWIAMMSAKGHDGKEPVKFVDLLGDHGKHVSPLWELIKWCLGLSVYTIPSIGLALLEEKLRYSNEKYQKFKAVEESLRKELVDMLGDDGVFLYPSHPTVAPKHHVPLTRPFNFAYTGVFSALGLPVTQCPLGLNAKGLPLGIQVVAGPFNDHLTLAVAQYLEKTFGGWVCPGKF

FAAH in the brain = molecular target: T5, FAAH in the brain (Mus musculus, UniProt O08914); assay: Competitive ABPP with FP-rhodamine, brain of treated mice; format: in vivo; settings: for inactivation of FAAH in the brain: time course 1 to 24 hrs
T5 sequence (O08914 1-579): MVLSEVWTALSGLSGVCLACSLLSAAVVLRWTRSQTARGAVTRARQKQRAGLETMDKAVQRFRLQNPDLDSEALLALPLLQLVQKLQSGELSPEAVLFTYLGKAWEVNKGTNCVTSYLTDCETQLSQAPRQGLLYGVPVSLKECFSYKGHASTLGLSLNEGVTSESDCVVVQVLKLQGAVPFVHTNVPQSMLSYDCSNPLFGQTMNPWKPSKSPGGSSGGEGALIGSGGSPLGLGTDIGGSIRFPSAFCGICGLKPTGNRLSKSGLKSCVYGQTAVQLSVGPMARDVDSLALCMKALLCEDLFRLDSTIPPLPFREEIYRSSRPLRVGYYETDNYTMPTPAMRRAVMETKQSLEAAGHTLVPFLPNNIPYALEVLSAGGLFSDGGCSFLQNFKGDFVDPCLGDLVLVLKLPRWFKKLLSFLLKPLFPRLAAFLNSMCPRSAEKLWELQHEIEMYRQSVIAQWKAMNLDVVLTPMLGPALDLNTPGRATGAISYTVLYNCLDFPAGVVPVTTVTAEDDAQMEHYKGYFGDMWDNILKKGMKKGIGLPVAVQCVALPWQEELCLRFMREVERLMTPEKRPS

[5] = test system: brain and liver levels of AEA, PEA, OEA, 2-AG; assay: Tissue levels of FAAH substrates; format: in vivo, mice
[6] = test system: CFA model of inflammatory pain; assay: CFA model of inflammatory pain, mechanical allodynia; format: in vivo, rat; settings: for effect on mechanical allodynia in rats not treated with PF-3845: SR141716 10 mg/kg, SR144528 30 mg/kg, i.p.
Procedure, shortened: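 Male Sprague-Dawley rats (200–250 g) received 0.15 ml CFA into the left hind paw plantar surface. On day 5, mechanical paw withdrawal thresholds were taken with von Frey hairs by the Dixon up-down method. Test compound was then given orally (1–30 mg/kg) in 5% N,N-dimethylacetamide/95% (40% 2-hydroxypropyl-β-cyclodextrin in water), and thresholds were re-measured 4 hr post-dose. Naproxen (10 mg/kg p.o.) served as reference. n=8/group; ANOVA, unpaired t-tests.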

[7] = test system: FAAH activity and NAEs in brain, blood leukocytes/plasma, liver; assay: FAAH activity and NAE levels in tissues and blood of treated rats; format: in vivo, rat; settings: 4 hr
[8] = test system: liver serine hydrolases (carboxylesterases); assay: Competitive ABPP with FP-rhodamine, liver of treated mice; format: in vivo; settings: 10 mg/kg, i.p., 2 hr

For `C#CCCCCCCCCCNC(=O)Oc1cccc(-c2cccc(C(N)=O)c2)c1` [JP104], the “proteins labeled in brain (CC-ABPP)” value ([1]; brain) was “selectively reacted with a single protein in mouse brain” and the “proteins labeled in liver (CC-ABPP)” value ([1]; liver) was “labeling a number of proteins that were found in both FAAH(+/+) and (-/-) mice”.
`O=C(Nc1cccnc1)N1CCC(Cc2cccc(Oc3ccc(C(F)(F)F)cn3)c2)CC1` [PF-3845] was tested, and the kinact (FAAH [2]) was 0.0033 ± 0.0002 s⁻¹, the kinact/KI (FAAH [2]) was 14300 M⁻¹ s⁻¹ and the improvement in potency (FAAH [2]; PF-3845 versus PF-750 (structure comparison)) was about 20 fold. The “fold higher kinact/Ki value for FAAH” value (FAAH [2]; compared to PF-750 or URB597) was 10-20 fold, the kinact/KI (FAAH [3]) was 12600 M⁻¹ s⁻¹ and the kinact/KI (rFAAH) was 3900 ± 780 M⁻¹ s⁻¹. For the same compound, the kinact/KI [4] was 13300 M⁻¹ s⁻¹, the IC50 (human FAAH-2) was over 10 µM and the “inhibition of other FP-reactive serine hydrolases in brain” value (FAAH in the brain; 10 mg/kg, i.p., mice) was “none of the other FP-reactive serine hydrolases in this tissue were inhibited”. The “inactivation of FAAH in the brain” value (FAAH in the brain; 10 mg/kg, i.p., mice) was “rapid and complete inactivation of FAAH in the brain”, the inhibition at 10 mg/kg (FAAH in the brain; mouse, ip, read-out: brain FAAH inhibited at 24 hr) was over 75% and the “levels of 2-AG in brain or liver” value ([5]; 10 mg/kg, i.p., mice) was “did not show changes”. For the same compound, the “elevations in brain levels of AEA (and other NAEs PEA, OEA)” value ([5]; 10 mg/kg, i.p., mice, brain) was over 10 fold, the “time NAE elevations maintained at maximal levels (up to)” value ([5]; 10 mg/kg, i.p., mice, brain) was 7 to 12 h and the “time of peak elevation in NAEs” value ([5]; 10 mg/kg, i.p., mice, brain) was about 3 h. The “AEA, PEA, OEA levels at 24 hrs post-treatment” value ([5]; 10 mg/kg, i.p., mice, brain, 24 hrs) was “significant elevations”, the “AEA, PEA and OEA levels in liver tissue” value ([5]; 10 mg/kg, i.p., mice, liver) was “significant elevations” and the “endocannabinoid (AEA or 2-AG) levels in FAAH(-/-) mice” value ([5]; FAAH(-/-) mice) was “did not alter”. For the same compound, the “duration of high AEA elevations” value ([5]; mice) was “at least 7 hrs”, the “efficacy in CFA model at 1 mg/kg” value ([6]; 1 mg/kg p.o., 4 hr) was “efficacy was not observed” and the “inhibition of mechanical allodynia, time course 2-8 hrs” value ([6]; 10 mg/kg, p.o., 2-8 hrs post-administration) was “significant inhibition of mechanical allodynia at all time points tested”. The “minimum effective dose (MED), inhibition of mechanical allodynia” value ([6]; p.o., 1-30 mg/kg, rats, 4 hr post-dosing) was 3 mg/kg, the “inhibition of pain responses at 10 and 30 mg/kg” value ([6]; p.o., 10 and 30 mg/kg, versus naproxen 10 mg/kg p.o.) was “equivalent, if not greater degree than the nonsteroidal anti-inflammatory drug naproxen” and the “blockade of FAAH activity at 1 mg/kg” value ([7]; 1 mg/kg p.o.) was “near-complete blockade of FAAH activity”. For the same compound, the “elevations in AEA at 1 mg/kg” value ([7]; 1 mg/kg p.o.) was “close to maximal elevations in AEA”, the “increase of OEA and PEA in brain” value ([7]; p.o., brain) was about 10 fold and the “maximal elevation of AEA in brain and plasma” value ([7]; p.o., brain and plasma) was about 10 fold. For the same compound, the “increase of OEA and PEA in plasma” value ([7]; p.o., plasma) was about 3 fold.
For `Cc1c(C(=O)NN2CCCCC2)nn(-c2ccc(Cl)cc2Cl)c1-c1ccc(Cl)cc1` [SR141716, reference compound], the “effect on mechanical allodynia in rats not treated with PF-3845” value [6] was “neither the CB1 nor CB2 antagonist displayed significant effects”.
In the case of `NC(=O)c1cccc(-c2cccc(OC(=O)NC3CCCCC3)c2)c1` [URB597, cyclohexyl carbamic acid 3′-carbamoyl-biphenyl-3-yl ester, reference compound], the “inhibition of other FP-reactive serine hydrolases in brain” value (FAAH in the brain; 10 mg/kg, i.p., mice) is reported as “none of the other FP-reactive serine hydrolases in this tissue were inhibited”, the “brain FAAH activity at 24 hr” value (FAAH in the brain; 10 mg/kg, i.p., mice, 24 hr) is reported as “nearly wild type levels of brain FAAH activity” and the “inactivation of FAAH in the brain” value (FAAH in the brain; 10 mg/kg, i.p., mice) is reported as “rapid and complete inactivation of FAAH in the brain”. For the same compound, the “blockade of FP-labeling of additional liver serine hydrolases” value [8] was “blocked FP-labeling of several additional liver serine hydrolases” and the “time by which AEA levels return to near-baseline” value ([5]; 10 mg/kg, i.p., mice, brain) was “up to 7 hrs”.
In the case of SR144528 [reference compound], the “effect on mechanical allodynia in rats not treated with PF-3845” value [6] is reported as “neither the CB1 nor CB2 antagonist displayed significant effects”.
